From PubChem
hiPSC survival – enhancers of single-cell hiPSC survival, primary screen, ATPlite luminescence; 100% = ROCK inhibitor wells, 0% = DMSO; survival enhancement, % at 20 µM; 360,000 tested, 0.044% active; AID 602274, 2012; in the data active = survival enhancement above about 18%;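 also: cells exposed to compounds for 16 hours before the ATP read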
Tb MetRS inh – T. brucei MetRS inhibitors, primary screen, biochemical, luminescence; AID 624268, 2012; purified T. brucei MetRS, ATP depletion, Kinase-Glo luminescence; inhibition, % at 11.9 µM; methionyl-tRNA synthetase (Trypanosoma brucei brucei); 360,000 tested, 0.4% active;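 active = inhibition above a per-plate cutoff of the control wells' mean inhibition plus 3 SD, cut at about 5.5% in these data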
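Test system – parasite MetRS enzyme · Reagent – substrates ATP, L-methionine and bulk Escherichia coli tRNA · Doses – 11.9 µM compound single dose, 0.9% DMSO · Times – 15 min enzyme-compound preincubation, 2 h reaction, 10 min detection, 25 °C · Signal – Kinase-Glo luminescence, ATP depletion format · Controls – DMSO-only wells as low control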
MC4R barr agon – MC4R agonists recruiting beta-arrestin, primary screen, cell-based, luminescence, agonist arm of biased-ligand search; activation, % at 8.9 µM; AID 540308, 2011; 360,000 tested, 0.98% active; U2OS MC4R beta-arrestin complementation; percent of melanotan II response, DMSO zero;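 active = activation above a per-plate cutoff, the mean activation of sample wells on that plate plus 3 SD, cut at about 8% in these data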
MC4R antagonist – MC4R antagonists of cAMP signaling, primary screen, cell-based, TR-FRET, antagonist arm of biased-ligand search | MC4R-expressing cells, MTII-stimulated cAMP, LANCE TR-FRET | inhibition, % at 6.5 µM | 360,000 tested, 0.48% active;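 active = inhibition above its plate's cutoff, the mean of tested wells on that plate plus 3 SD, cut at about 29% in these data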
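Assay system: U2OS cells stably expressing human melanocortin 4 receptor (MC4R) / Dosing: 6.5 µM / Timing: compound 30 min, challenge 1 h, detection 1 h / Measured by: Eu-cAMP/anti-cAMP TR-FRET, emission 671 nm / Replicates: singlicate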
ABCB6 inh 2 – ABCB6 transporter inhibitors, primary screen, K562-ABCB6 cells, flow cytometry, MLPCN library; ATP-binding cassette sub-family B member 6 (Homo sapiens), Q9NP58; K562-ABCB6 porphyrin accumulation, 1 h; active compounds read low; fluorescence ratio to DMSO, % at 10 µM; 360,000 tested, 0.19% active; AID 602162, 2011;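 active = fluorescence ratio to DMSO below 75%, the collection mean minus 3 SD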;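 also: signal is porphyrin accumulated inside mitochondria; lower ratio means ABCB6 inhibition with less porphyrin fluorescence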
Target sequence (Q9NP58 whole entry, looked up): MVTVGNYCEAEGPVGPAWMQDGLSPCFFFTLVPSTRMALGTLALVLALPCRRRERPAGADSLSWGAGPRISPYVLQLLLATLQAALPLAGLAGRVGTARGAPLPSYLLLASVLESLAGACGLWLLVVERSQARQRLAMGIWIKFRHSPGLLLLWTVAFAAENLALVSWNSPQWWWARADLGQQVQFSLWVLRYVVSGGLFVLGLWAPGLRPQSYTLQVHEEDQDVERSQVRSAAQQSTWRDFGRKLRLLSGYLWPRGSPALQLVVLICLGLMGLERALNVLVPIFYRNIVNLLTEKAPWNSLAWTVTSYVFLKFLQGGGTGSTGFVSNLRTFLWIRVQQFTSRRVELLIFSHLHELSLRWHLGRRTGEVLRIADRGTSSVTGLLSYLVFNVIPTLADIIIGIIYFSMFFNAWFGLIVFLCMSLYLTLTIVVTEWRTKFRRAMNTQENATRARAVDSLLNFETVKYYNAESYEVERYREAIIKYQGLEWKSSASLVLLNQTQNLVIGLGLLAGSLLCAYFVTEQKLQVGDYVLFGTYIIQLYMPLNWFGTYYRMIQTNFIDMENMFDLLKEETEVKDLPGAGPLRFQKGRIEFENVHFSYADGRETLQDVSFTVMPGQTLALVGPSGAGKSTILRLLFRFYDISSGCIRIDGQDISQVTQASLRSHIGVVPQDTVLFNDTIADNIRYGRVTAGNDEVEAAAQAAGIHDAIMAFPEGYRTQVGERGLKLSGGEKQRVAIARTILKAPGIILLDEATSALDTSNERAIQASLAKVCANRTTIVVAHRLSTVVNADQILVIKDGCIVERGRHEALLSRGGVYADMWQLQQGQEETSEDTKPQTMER
Exocytosis inh – LAMP-1 surface exposure blockers, TALL-104 cells – cell-based, flow cytometry, MLPCN library, primary screen; TALL-104 LAMP-1 surface exposure; cells stimulated with thapsigargin and PMA; inhibition, % at 10 µM; 360,000 tested, 0.66% active; AID 651702, 2012;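 active = inhibition above about 55%, limit read from the data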
Hits are given with their value; 0 = inactive. Rows were chosen to be rich in hits. Some 2.6% of all compounds tested hit in one or more screens of this group.

SMILES	hiPSC survival	Tb MetRS inh	MC4R barr agon	MC4R antagonist	ABCB6 inh 2	Exocytosis inh
COc1ccc(/C=C/C(=O)NCc2cn(C)nc2C)cc1COc1ccc(Br)cc1	0	0	9.1	0	0	0
FC(F)(F)c1cccc(Sc2cc(C(F)(F)F)nc(-c3ccccn3)n2)c1	0	0	9.1	0	0	0
Oc1c(N=Nc2ccccn2)ccc2ccccc12	0	0	0	0	0	102
S=C(NCCSCc1ccccc1Cl)Nc1ccccc1	0	0	0	0	0	0
N#C/C(=C\c1ccc(Cl)cc1)c1nc2ccccc2o1	0	0	8.9	0	0	0
O=C(Nc1ccc(Cl)c(Cl)c1)Nc1ccc(N2CCCC2)c(S(=O)(=O)Nc2ccccc2Cl)c1	0	0	0	0	0	0
Cc1cc(C)c2c(=O)n(CC(=O)Nc3ccc(Cl)cc3)sc2n1	0	0	0	0	0	0
CC(C)c1ccc(N(C(=O)c2snc(C(N)=O)c2N)C(C(=O)NCC2CCCO2)c2ccc(N(C)C)cc2)cc1 (stereo unspecified)	0	0	0	0	0	0
Brc1ccccc1Cn1c(-c2cscn2)nc2ccccc21	0	0	9.3	0	0	0
O=[N+]([O-])c1cc([N+](=O)[O-])c(Oc2c(F)ccc(F)c2F)cc1NN1CCCCC1	0	0	0	0	0	0
Cc1ccc(SCC(=O)Nc2ccc(-c3nc4ccccc4[nH]3)cc2)cc1	0	0	8.3	0	0	0
COC(=O)c1cc(NC(=O)Cc2cc(OC)c(OC)c(OC)c2)cc(C(=O)OC)c1	0	0	0	0	0	0
CCn1c(/N=C/c2ccccc2NS(=O)(=O)c2ccc(C)cc2)nc2ccccc21	0	6.5	0	0	0	0
COc1cc2ncnc(N[C@H](C)c3ccccc3)c2cc1OC	0	0	0	0	0	0
COc1ccc2c3c(ccc2c1)C(=O)/C(=C/O)CC3	0	0	26	0	0	0
CC(=O)Nc1ccc(-c2ccnc3c2CC(C(=O)Nc2ccc4c(c2)OCO4)O3)cc1 (stereo unspecified)	0	0	0	0	0	0
CCOc1ccc2oc(C(=O)Nc3ccc(N4CCOCC4)cc3)c(C)c2c1	0	0	9.3	0	0	0
COc1ccc(S(=O)(=O)Nc2ccccn2)cc1C(=O)Nc1ccccc1	0	0	0	0	0	0
COc1ccccc1CNC(=O)c1sccc1C	0	0	0	0	0	0
CCOC(=O)c1c(NC(=O)c2ccccc2N(C)S(=O)(=O)c2ccccc2)sc2c1CCCC2	0	0	0	0	0	0
NC(N)=N/N=C(\N=Nc1ccccc1)c1ccc(Cl)cc1	0	0	0	0	0	56
